Bioassay records: PubChem BioAssay, several laboratories
The list is not random: actives were taken first. Their share in the collection is about 12%.
Diaph inh CS – counter-screen for diaphorase-based assays: diaphorase inhibitors and chemical oxidizers. 190,000 compounds, 0.69% hits. diaphorase resazurin-to-resorufin fluorescence, NADH, 16 min; bacterial (C. kluyveri) enzyme, not human. inhibition, % at 20 µM;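 active = primary screen inhibition at 20 µM above a set limit, cut at about 50% in these data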
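Test system: diaphorase enzyme from Clostridium kluyveri; amount: diaphorase at 0.14 U/mL in enzyme working solution; detection: fluorescence of resorufin formed from resazurin, Ex 544/Em 590 nm; times: reaction incubation of 16 min at room temperature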
ROMK mod – human ROMK K+ channel modulation, primary screen | Tet-inducible ROMK, thallium flux fluorescence; actives lie on both sides | B-score at 10 µM | 130,000 compounds, 2% hits | P48048;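 active = signal ratio slope over the read window, or its plate-corrected B-score, at least 3 SD from the plate mean, either direction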;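 also: B-score of the F/F0 ratio slope over 7 to 12 s after thallium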
Cl transport mod – KCC2 (human) Cl- transport modulation; Q9H2X9; KCC2 cells, thallium flux FluoZin-2 fluorescence; B-score of Tl+ flux slope (higher = more flux/activation; lower = inhibition) at 10 µM; 190,000 compounds, 2.2% hits; AID 1456;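 active = thallium flux slope and its plate-corrected score both differing from the plate sample mean at a set confidence after two filtering rounds, in either direction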;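 also: slope of fluorescence scaled to starting intensity during 10 to 20 s after thallium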
Diaph act CS – counter-screen for diaphorase-based assays: diaphorase activators and chemical reducers. Diaphorase/resazurin coupled assay, resorufin fluorescence, 16 min; active compounds read high; 1 = vehicle wells, 0 = NADH-free wells. activation factor at 20 µM. 190,000 compounds, 0.005% hits;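 active = diaphorase activity raised at least twofold by the compound at 20 µM; inactive = activation factor below 2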
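Material: purified diaphorase enzyme from Clostridium kluyveri / Medium: HEPES pH 7.4 buffer with MgCl2 and Tween 20 / Schedule: enzyme reaction of 16 min at room temperature / Measured by: resorufin fluorescence, excitation 544 nm, emission 590 nm / Evaluation: rise in resorufin formation, marking diaphorase activation or chemical reduction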
WT yeast gro inh – growth inhibition of WT yeast, mitochondrial fusion screen; mitochondrial fusion phenotypic screen, WT strain; inhibition, % at 10 µM; 190,000 compounds, 2.1% hits; AID 1362; in the data active = inhibition above about 58%; tested in S. cerevisiae
Lmaj promast – reduces viability of Leishmania major promastigotes; resazurin fluorescence viability; inhibition, % at 10 µM; 200,000 compounds, 9% hits; AID 1063; in the data active = inhibition above about 50%;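 also: promastigotes grown with compound for 44 hours at 28 °C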
Numbers stand for hits; i = inactive; nt = no result given.

SMILES | Diaph inh CS | ROMK mod | Cl transport mod | Diaph act CS | WT yeast gro inh | Lmaj promast
COCCNC(=O)/C(C#N)=C1\N=C(N)c2ccccc21 | i | nt | i | i | i | 58.8
Cc1ccc(NC(=S)NCc2ccc3[nH]c4c(c3c2)CCCC4)cc1 | i | i | i | i | 73 | i
CN(C)C(=S)N=Nc1[nH]c2ccccc2c1O | i | i | i | i | i | 97.4
Fc1cccc(NC(=S)N2CCCCC2)c1 | i | nt | i | i | i | i
COC(=O)N/N=C(\C)c1ccc2ccccc2c1OC(F)F | i | i | i | i | i | 56
CCN(CC)CCNC(=O)C(C)c1nn(CC)c(=O)c2ccccc12 (stereo not drawn) | i | nt | nt | i | i | i
COc1ccc(N(CC(=O)NCCC2=CCCCC2)S(C)(=O)=O)cc1OC | i | i | nt | i | i | i
O=C(CCc1ccccc1)Nc1nnc(-c2ccc3c(c2)OCCO3)o1 | i | i | i | i | i | 70
Cc1ccccc1-n1nnnc1SCC(=O)N(C)C1CCS(=O)(=O)C1 (stereo not drawn) | i | i | i | i | i | i
COc1ccc(NC(=O)CN2CCc3ccccc3C2)cc1S(=O)(=O)N1CCOCC1 | i | nt | i | i | i | 70
Cc1nn2c(NC(C)C)c3c(nc2c1-c1ccccc1)CCC3 | nt | nt | i | nt | nt | nt
c1ccc2c(c1)oc1c(NCCCn3ccnc3)ncnc12 | i | nt | nt | i | i | 94
Cc1ccc(NC(=O)c2ccc([N+](=O)[O-])cc2Cl)nc1 | i | i | i | i | i | i
c1ccc(Cn2nnnc2C(c2cccnc2)N2CCN(C3CCCCC3)CC2)cc1 (stereo not drawn) | i | nt | nt | i | i | i
CCc1ccc(-n2cc(-c3ccc([N+](=O)[O-])cc3)[nH]c2=S)cc1 | i | i | i | i | i | i
O=C(c1ccc(CSc2ccccc2)cc1)N1CCN(c2ccccc2)CC1 | i | i | i | i | 70.1 | i
CCC(C)(C)n1nnnc1CN1CCN(C(c2ccccc2)c2ccccc2)CC1 | i | nt | i | i | i | i
Cc1cc(N)n(Cc2cccs2)n1 | i | nt | nt | i | i | i
CCN(Cc1ccncc1)Cc1cn(C)nc1-c1ccc(Oc2ccccc2)cc1 | i | i | i | i | i | 96
O=C(CCl)Nc1ccccc1Sc1ccccc1 | i | i | i | i | i | 54.4
CCCn1c(SCC(=O)Nc2cc(S(=O)(=O)N3CCOCC3)ccc2OC)n[nH]c1=O | i | i | i | i | i | i
O=C(Nc1nc2c(F)cc(F)cc2s1)C1CC(=O)N(Cc2ccco2)C1 (stereo not drawn) | nt | nt | i | nt | nt | nt
CC1=C(C(=O)Nc2ccccc2)C(c2ccc(C)o2)n2c(s/c(=C\c3ccco3)c2=O)=N1 (stereo not drawn) | i | i | nt | i | i | 84
CCCCCN1C(=O)Cn2c(nc3ccccc3c2=O)C1C (stereo not drawn) | i | i | i | i | i | i
O=C(c1ccccc1F)N1CCN(CC2CC3C=CC2C3)CC1 (stereo not drawn) | i | nt | i | i | i | 59
SMILES | Diaph inh CS | ROMK mod | Cl transport mod | Diaph act CS | WT yeast gro inh | Lmaj promast
O=C1OCC(CO)(CO)N=C1NNc1ccc(Cl)c(Cl)c1 | i | i | nt | i | i | 100.0
CC1CCN(c2nc(Cl)nc(Nc3ccc([N+](=O)[O-])cc3)n2)CC1 | i | i | i | i | 78 | i
NC(=O)COC(=O)c1ccc(-c2ccccc2)cc1 | i | i | i | i | i | i
CN(C)c1cc[n+](CC(=O)Nc2c(Cl)cc(Cl)cc2Cl)cc1 | i | nt | i | i | i | i
COc1ccc(-c2nnc(Sc3nc4ccccc4o3)c3ccccc23)cc1 | i | i | i | i | i | 88
C=CCNc1nc(Nc2ccc(-c3nc4ccccc4o3)cc2)nc(N2CCOCC2)n1 | i | i | nt | i | i | 98
Cc1occc1C(=O)N/N=C/c1cnn(C)c1C | 60 | i | i | i | i | i
Cc1ccc(-c2n[nH]c(=S)n2/N=C/c2ccc(C)s2)cc1 | i | nt | 5.6 | i | i | i
CCc1ccc(N2C(=O)Nc3ccccc3C2(O)C(=O)N2CCN(c3ccccn3)CC2)cc1 (stereo not drawn) | i | i | i | i | i | 68.6
Cc1ccc2nc(SC(C(=O)c3ccccc3)c3ccccc3)nc(C)c2c1 (stereo not drawn) | i | i | i | i | i | 92
CCOC(=O)CSc1nnc(CNC(=O)c2ccc(S(=O)(=O)N3CCCCC3)cc2)n1C | i | i | i | i | i | i
